# Laboratory results reported in ChEMBL document CHEMBL3596093, “Synthesis and antimicrobial evaluation of 5-aryl-1,2,4-triazole-3-thione derivatives containing a rhodanine moiety” (2015).
# Tests used:
# Staphylococcus aureus [1] = experiment: Antibacterial activity against Staphylococcus aureus RN4220 after 24 hrs by two-fold serial dilution method; assay type: functional; details: RN4220, 24 h
# Outline: (§1)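 Broth microdilution MIC. Bacteria grown to mid-log phase in Mueller-Hinton broth, diluted 1000-fold, about 10^5 CFU/mL. Compounds from DMSO stocks, two-fold serial dilution from a final 64 µg/mL. Incubation at 37 °C for 24 h. Growth read as absorbance at 630 nm on a microplate reader. Run in triplicate.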
# Staphylococcus aureus [2] = experiment: Ratio of MBC to MIC for Staphylococcus aureus KCTC 503; assay type: functional
# Outline: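 The ratio divides MBC by MIC for the same strain. MIC comes from two-fold broth microdilution in Mueller-Hinton broth (about 10^5 CFU/mL, 37 °C, 24 h, absorbance at 630 nm). MBC comes from subculturing 5 µL from clear wells onto Mueller-Hinton agar for another 24 h at 37 °C, taken as the lowest concentration with no colonies.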
# Staphylococcus aureus [3] = experiment: Bactericidal activity against quinolone-resistant Staphylococcus aureus CCARM 3505 after 24 hrs by agar plate method; assay type: functional; details: CCARM 3505, 24 h
# Outline: (§2)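 5 µL from each well without visible growth plated on fresh Mueller-Hinton agar, then 37 °C for a further 24 h. MBC is the lowest concentration giving no visible colonies. Run in triplicate.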
# Staphylococcus aureus [4] = experiment: Antibacterial activity against quinolone-resistant Staphylococcus aureus CCARM 3519 after 24 hrs by two-fold serial dilution method; assay type: functional; details: CCARM 3519, 24 h; outline: as §1
# Staphylococcus aureus [5] = experiment: Antibacterial activity against methicillin-resistant Staphylococcus aureus CCARM 3167 after 24 hrs by two-fold serial dilution method; assay type: functional; details: CCARM 3167, 24 h; outline: as §1
# Salmonella typhimurium = experiment: Antibacterial activity against Salmonella typhimurium 2421 after 24 hrs by two-fold serial dilution method; assay type: functional, Salmonella enterica subsp. enterica serovar Typhimurium; details: Salmonella enterica, 2421, 24 h
# Outline: (§3)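 Strains grown to mid-log phase in Mueller-Hinton broth, then diluted 1000-fold in the same broth to about 10^5 CFU/mL. Compounds were made up as DMSO stocks and two-fold serially diluted from a final top concentration of 64 µg/mL. Incubation was 37 °C for 24 h. Growth was read as absorbance at 630 nm on a microplate reader. MIC assays were run in triplicate.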
# Staphylococcus aureus [6] = experiment: Bactericidal activity against Staphylococcus aureus KCTC 503 after 24 hrs by agar plate method; assay type: functional; details: KCTC 503, 24 h; outline: as §2
# Staphylococcus aureus [7] = experiment: Bactericidal activity against methicillin-resistant Staphylococcus aureus CCARM 3506 after 24 hrs by agar plate method; assay type: functional; details: CCARM 3506, 24 h; outline: as §2
# Staphylococcus aureus [8] = experiment: Antibacterial activity against methicillin-resistant Staphylococcus aureus CCARM 3506 after 24 hrs by two-fold serial dilution method; assay type: functional; details: CCARM 3506, 24 h; outline: as §1
# Staphylococcus aureus [9] = experiment: Bactericidal activity against methicillin-resistant Staphylococcus aureus CCARM 3167 after 24 hrs by agar plate method; assay type: functional; details: CCARM 3167, 24 h; outline: as §2
# Staphylococcus aureus [10] = experiment: Antibacterial activity against Staphylococcus aureus KCTC 503 after 24 hrs by two-fold serial dilution method; assay type: functional; details: KCTC 503, 24 h; outline: as §3
# Staphylococcus aureus [11] = experiment: Antibacterial activity against Staphylococcus aureus KCTC 209 after 24 hrs by two-fold serial dilution method; assay type: functional; details: KCTC 209, 24 h; outline: as §3
# Streptococcus mutans [12] = experiment: Bactericidal activity against Streptococcus mutans 3065 after 24 hrs by agar plate method; assay type: functional; details: Streptococcus mutans, 3065, 24 h
# Outline: (§4)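 Samples of 5 µL from MIC wells with no visible growth were plated onto fresh Mueller-Hinton agar and incubated a further 24 h at 37 °C. MBC is the lowest concentration giving no visible colony growth on the agar. Assays were run in triplicate.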
# Escherichia coli [13] = experiment: Antibacterial activity against Escherichia coli CCARM 1356 after 24 hrs by two-fold serial dilution method; assay type: functional; details: CCARM 1356, 24 h; outline: as §3
# Staphylococcus aureus [14] = experiment: Bactericidal activity against Staphylococcus aureus RN4220 after 24 hrs by agar plate method; assay type: functional; details: RN4220, 24 h; outline: as §4
# Pseudomonas aeruginosa [15] = experiment: Antibacterial activity against Pseudomonas aeruginosa 2742 after 24 hrs by two-fold serial dilution method; assay type: functional; details: Pseudomonas aeruginosa, 2742, 24 h; outline: as §3
# Staphylococcus aureus [16] = experiment: Antibacterial activity against quinolone-resistant Staphylococcus aureus CCARM 3505 after 24 hrs by two-fold serial dilution method; assay type: functional; details: CCARM 3505, 24 h; outline: as §1
# Escherichia coli [17] = experiment: Antibacterial activity against Escherichia coli KCTC 1924 after 24 hrs by two-fold serial dilution method; assay type: functional; details: KCTC 1924, 24 h; outline: as §3
# Candida albicans = experiment: Antifungal activity against Candida albicans 7535 after 24 hrs by two-fold serial dilution method; assay type: functional; details: Candida albicans, 7535, 24 h
# Pseudomonas aeruginosa [18] = experiment: Antibacterial activity against Pseudomonas aeruginosa 2004 after 24 hrs by two-fold serial dilution method; assay type: functional; details: Pseudomonas aeruginosa, 2004, 24 h; outline: as §3
# Streptococcus mutans [19] = experiment: Antibacterial activity against Streptococcus mutans 3065 after 24 hrs by two-fold serial dilution method; assay type: functional; details: Streptococcus mutans, 3065, 24 h; outline: as §3
# Staphylococcus aureus [20] = experiment: Bactericidal activity against quinolone-resistant Staphylococcus aureus CCARM 3519 after 24 hrs by agar plate method; assay type: functional; details: CCARM 3519, 24 h; outline: as §2
# Escherichia coli [21] = experiment: Bactericidal activity against Escherichia coli KCTC 1924 after 24 hrs by agar plate method; assay type: functional; details: KCTC 1924, 24 h; outline: as §4
SMILES,MIC (Staphylococcus aureus [1]) [µg/mL],MIC (Staphylococcus aureus [4]) [µg/mL],MIC (Staphylococcus aureus [5]) [µg/mL],MIC (Salmonella typhimurium) [µg/mL],MIC (Staphylococcus aureus [8]) [µg/mL],MIC (Staphylococcus aureus [10]) [µg/mL],MIC (Staphylococcus aureus [11]) [µg/mL],MIC (Escherichia coli [13]) [µg/mL],MIC (Pseudomonas aeruginosa [15]) [µg/mL],MIC (Staphylococcus aureus [16]) [µg/mL],MIC (Escherichia coli [17]) [µg/mL],MIC (Candida albicans) [µg/mL],MIC (Pseudomonas aeruginosa [18]) [µg/mL],MIC (Streptococcus mutans [19]) [µg/mL],MBC (Staphylococcus aureus [20]) [µg/mL],also measured
O=C(O)[C@H](Cc1ccccc1)N1C(=O)/C(=C/c2ccc(/C=N/n3c(-c4ccc(Br)cc4)n[nH]c3=S)cc2)SC1=S,8,8,8,> 128,16,8,> 64,> 128,> 128,8,> 128,> 64,> 128,16,64,Ratio (Staphylococcus aureus [2]): <=4; MBC (Staphylococcus aureus [3]): 32 µg/mL; MBC (Staphylococcus aureus [6]): 32 µg/mL; MBC (Staphylococcus aureus [7]): 128 µg/mL; MBC (Staphylococcus aureus [9]): 32 µg/mL; MBC (Streptococcus mutans [12]): 64 µg/mL; MBC (Staphylococcus aureus [14]): 64 µg/mL
O=C(O)[C@H](Cc1ccccc1)N1C(=O)/C(=C/c2ccc(/C=N/n3c(-c4ccc(F)cc4)n[nH]c3=S)cc2)SC1=S,16,16,16,> 128,64,32,> 64,> 128,> 128,16,> 128,> 64,> 128,64,128,Ratio (Staphylococcus aureus [2]): <=4; MBC (Staphylococcus aureus [3]): 128 µg/mL; MBC (Staphylococcus aureus [6]): 128 µg/mL; MBC (Staphylococcus aureus [7]): > 256 µg/mL; MBC (Staphylococcus aureus [9]): 128 µg/mL; MBC (Streptococcus mutans [12]): 256 µg/mL; MBC (Staphylococcus aureus [14]): 128 µg/mL
O=C(O)CN1C(=O)/C(=C/c2ccc(/C=N/n3c(-c4ccccc4)n[nH]c3=S)cc2)SC1=S,> 64,> 64,> 64,> 128,> 64,> 64,> 64,> 128,> 128,> 64,> 128,> 64,> 128,> 64,,
Cc1cccc(-c2n[nH]c(=S)n2/N=C/c2ccc(/C=C3\SC(=S)N(CC(=O)O)C3=O)cc2)c1,> 64,64,64,> 128,> 64,64,> 64,> 128,> 128,64,32,> 64,> 128,> 64,> 256,MBC (Escherichia coli [21]): > 256 µg/mL; MBC (Staphylococcus aureus [3]): > 256 µg/mL; MBC (Staphylococcus aureus [6]): > 256 µg/mL; MBC (Staphylococcus aureus [9]): > 256 µg/mL
Cc1ccc(-c2n[nH]c(=S)n2/N=C/c2ccc(/C=C3\SC(=S)N(CC(=O)O)C3=O)cc2)cc1,> 64,16,> 64,> 128,> 64,> 64,> 64,> 128,> 128,> 64,> 128,> 64,> 128,> 64,> 128,
O=C(O)CN1C(=O)/C(=C/c2ccc(/C=N/n3c(-c4cccc(Cl)c4)n[nH]c3=S)cc2)SC1=S,> 64,> 64,> 64,> 128,> 64,> 64,> 64,> 128,> 128,> 64,> 128,> 64,> 128,> 64,,
O=C(O)CN1C(=O)/C(=C/c2ccc(/C=N/n3c(-c4ccc(Cl)cc4)n[nH]c3=S)cc2)SC1=S,> 64,> 64,> 64,> 128,> 64,> 64,> 64,> 128,> 128,> 64,> 128,> 64,> 128,> 64,,
O=C(O)CN1C(=O)/C(=C/c2ccc(/C=N/n3c(-c4ccc(Br)cc4)n[nH]c3=S)cc2)SC1=S,> 64,> 64,> 64,> 128,> 64,> 64,> 64,> 128,> 128,> 64,> 128,> 64,> 128,> 64,,
Cc1cccc(-c2n[nH]c(=S)n2/N=C/c2ccc(/C=C3\SC(=S)NC3=O)cc2)c1,32,32,64,> 128,32,32,> 64,> 128,> 128,32,32,> 64,> 128,> 64,> 256,MBC (Escherichia coli [21]): 256 µg/mL; MBC (Staphylococcus aureus [3]): > 256 µg/mL; MBC (Staphylococcus aureus [6]): > 256 µg/mL; MBC (Staphylococcus aureus [7]): > 256 µg/mL; MBC (Staphylococcus aureus [9]): > 256 µg/mL; MBC (Staphylococcus aureus [14]): > 256 µg/mL
Cc1ccc(-c2n[nH]c(=S)n2/N=C/c2ccc(/C=C3\SC(=S)NC3=O)cc2)cc1,> 64,> 64,> 64,> 128,> 64,> 64,> 64,> 128,> 128,> 64,> 128,> 64,> 128,> 64,,
O=C1NC(=S)S/C1=C\c1ccc(/C=N/n2c(-c3cccc(Cl)c3)n[nH]c2=S)cc1,> 64,> 64,> 64,> 128,> 64,> 64,> 64,> 128,> 128,> 64,> 128,> 64,> 128,> 64,,
O=C1NC(=S)S/C1=C\c1ccc(/C=N/n2c(-c3ccc(Cl)cc3)n[nH]c2=S)cc1,> 64,> 64,> 64,> 128,> 64,> 64,> 64,> 128,> 128,> 64,> 128,> 64,> 128,> 64,,
O=C1NC(=S)S/C1=C\c1ccc(/C=N/n2c(-c3ccc(Br)cc3)n[nH]c2=S)cc1,> 64,> 64,> 64,> 128,> 64,> 64,> 64,> 128,> 128,> 64,64,> 64,> 128,> 64,,MBC (Escherichia coli [21]): > 256 µg/mL
O=C1NC(=S)S/C1=C\c1ccc(/C=N/n2c(-c3ccc(F)cc3)n[nH]c2=S)cc1,> 64,> 64,> 64,> 128,> 64,> 64,> 64,> 128,> 128,> 64,> 128,> 64,> 128,> 64,,
